Test results taken from the RNAGym collection of RNA variant scans (doi:10.1126/science.aae0568).
Fewer inactive variants are shown than the library holds.

B1: tRNA (parent)
chain: GUUCCGUUGGCGUAAUGGUAACGCGUCUCCCUCCUAAGGAGAAGACUGCGGGUUCGAGUCCCGUACGGAACG

Variants of: B1
Experiment: yeast fitness relative to wild type (ratio to wild type); higher = fitter; tRNA-Arg(CCU), competitive growth, 37 C, YPD
How it was run: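 Variants of the tRNA-Arg(CCU) gene, chemically synthesised with a 3% per-site mutation rate at 69 sites, were placed at the native genomic locus in Saccharomyces cerevisiae. The pooled strains were competed in YPD at 37°C for 24 hours in six parallel replicates. Gene amplicons from the start population and from each end population were read by 100-nucleotide paired-end sequencing. Darwinian fitness relative to wild type came from changes in genotype frequencies; genotypes needed ≥ 100 starting reads, and estimates < 0.5 were set to 0.5.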

Row | Variant | yeast fitness
1 | G17C C22A U32C | 0.553
2 | G17A C27G C61U | ≤ 0.5
3 | G17A U47C A57G A69U | ≤ 0.5
4 | U16C U59C G67A | ≤ 0.5
5 | G17A C34A A57U | ≤ 0.5
6 | U16G G67U | 0.774
7 | G17C A37G C55U | ≤ 0.5
8 | U16G G18C U59A A65U C66A | ≤ 0.5
9 | G17A C30U A42C | ≤ 0.5
10 | U16C G48C | 0.894
11 | G17C C24A A36U G41C | ≤ 0.5
12 | G17A C22U A37U U47A G68C | ≤ 0.5
13 | U16G A21G C31U | 0.985
14 | G17C A36G C49U C66U A69C | 0.598
15 | U16G C49U G56C | ≤ 0.5
16 | G17C A21G A40C G44C C61A | 0.622
17 | G17C A36G A57G C66U A69C | 0.59
18 | G17A C24G C33G C60U | ≤ 0.5
19 | G17A U54C U59C C61G | ≤ 0.5
20 | G17A C22U U59A | ≤ 0.5
21 | U16C U26A G38C U47A C49A | ≤ 0.5

Row | Variant | yeast fitness
22 | G17A C34A C49U G52U | ≤ 0.5
23 | G17A A21G U26C C66A | ≤ 0.5
24 | G17C A20U C27U U53C | 0.619
25 | U16G G25A U28G C34U G63C | ≤ 0.5
26 | G17C A42C C61A | ≤ 0.5
27 | G17A C22U U28C A65U | ≤ 0.5
28 | G17C A37G A40C | 0.619
29 | U16C C66U | 0.891
30 | G17C A43U G48A C66G | ≤ 0.5
31 | G17A C24U C29G | 0.533
32 | U16G C29G G58A | 0.59
33 | G17C C24A A45C | 0.508
34 | U16C G25C U53A | ≤ 0.5
35 | G17A C29G U47A G51A | ≤ 0.5
36 | U16C U35G G48C C66U | ≤ 0.5
37 | U16C G41A C49U | 0.605
38 | G17C C22A C31G C55G G68A | 0.587
39 | U16G C46A G56C A70G | ≤ 0.5
40 | U16G A20U | 0.642
41 | G17A U28G A42G G68U | ≤ 0.5
42 | G17A C30G A45G A65U | ≤ 0.5

Row | Variant | yeast fitness
43 | U16C G17C A21C C66U G68A | ≤ 0.5
44 | G17A A20G U53A | ≤ 0.5
45 | G17A G39C G56C | ≤ 0.5
46 | G17A U28C C46U G63A | ≤ 0.5
47 | U16C G18A C24G A45U C62A | ≤ 0.5
48 | G17A C22A U35C A45C C46U | 0.537
49 | U16G C29U C31A A57C G67C | ≤ 0.5
50 | U16C U26C G58A | 1.11
51 | G17A C29G U59G C61G C62U | ≤ 0.5
52 | G17C A57G G67A | 0.56
53 | G17A C34A G52U | ≤ 0.5
54 | G17A U28A A37G | ≤ 0.5
55 | U16G C22A A57G | ≤ 0.5
56 | U16G C22U C62U | 0.645
57 | G17A G41A | 0.665
58 | U16G G38A U54C A65U | ≤ 0.5
59 | U16G G51C A65C | 0.635
60 | G17A A42G G50A | ≤ 0.5
61 | U16G A42G G48A | ≤ 0.5
62 | G17A C22G C27A A36G | ≤ 0.5
63 | U16C U26A G38C | ≤ 0.5

Row | Variant | yeast fitness
64 | G17A C33G A40U G51C | ≤ 0.5
65 | G17A A37G | 0.606
66 | G17C A45U A65C | ≤ 0.5
67 | G17A U32C A40G | 0.573
68 | G17A U26G C29G C62U A70G | ≤ 0.5
69 | G17C A20U A42U G67A | ≤ 0.5
70 | U16G C24U U28C A36C A65C | 0.58
71 | G17C A36G A45G | 0.505
72 | U16C G44A C49U U54C G56C | ≤ 0.5
73 | G17A A20G G25C C34U C46G G63A A65C | 0.561
74 | G17A A37C G52A G56A G63C | ≤ 0.5
75 | U16G C33U G44C | ≤ 0.5
76 | G17A C60G C61G | ≤ 0.5
77 | U16G C46U U53C A69C | 0.711
78 | U16G A45U U54C U64A | ≤ 0.5
79 | G17A C31U G52A | ≤ 0.5
80 | G17A G25A | 0.886
81 | G17C C22U C60G | 0.719
82 | G17A C30G | 0.604
83 | G17C A37C A40C C61U G68A | ≤ 0.5
